Results published in ChEMBL document CHEMBL1146851, “Discovery of 2-pyrimidyl-5-amidothiophenes as potent inhibitors for AKT: synthesis and SAR studies” (Bioorg Med Chem Lett, 2006).
Active and inactive are the calls of the source. The calls are words filed in the database; no cut-off is given here.

Legend:
[1] = target: T1, RAC-gamma serine/threonine-protein kinase (Homo sapiens, UniProt Q9Y243); assay: Inhibition of AKT3 in presence of 0.2 uM ATP
Method in brief: (§1)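 Biochemical kinase IC50s, each run with ATP at or below its Km.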

[2] = target: T2, Serine/threonine-protein kinase AKT (Homo sapiens, UniProt P31751+Q9Y243+P31749); assay: Activity against AKT-mediated S6RP S235/236P phosphorylation in human DOV13 cell line; format: functional, cell-based
[3] = target: RAF proto-oncogene serine/threonine-protein kinase (Homo sapiens, UniProt P04049); assay: Inhibition of RAF1; method in brief: as §1
[4] = tested on: DOV13; assay: Antiproliferative activity against human DOV13 cell line; format: functional, cell-based
[5] = target: T2, Serine/threonine-protein kinase AKT; assay: Activity against AKT-mediated GSK3 S9P phosphorylation in human DOV13 cell line; format: functional, cell-based
[6] = target: T3, cAMP-dependent protein kinase (PKA) (Homo sapiens, UniProt P22694+P17612+P22612); assay: Inhibitory activity against PKA in human UACC903 cell line at 10 nM; format: functional, cell-based; conditions: UACC-903
Method in brief: (§2)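 UACC903 melanoma cells were pre-incubated with the test compound at various concentrations for 45 min, then stimulated with 7 μM forskolin for 15 min before lysis. Lysates were Western blotted for phospho-VASP as the PKA read-out, with phospho-MDM2 as the AKT read-out.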

[7] = target: Calcium/calmodulin-dependent protein kinase type II subunit alpha (Homo sapiens, UniProt Q9UQM7); assay: Inhibition of CamK2alpha
Method in brief: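 IC50 from an in vitro kinase assay with ATP at or below its Km.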

[8] = target: T1, RAC-gamma serine/threonine-protein kinase; assay: Inhibition of AKT3
Method in brief: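 Kinase IC50 determined in a biochemical kinase assay with ATP at or below its Km.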

[9] = target: Mast/stem cell growth factor receptor Kit (Homo sapiens, UniProt P10721); assay: Inhibition of Kit
[10] = target: T3, cAMP-dependent protein kinase (PKA); assay: Inhibitory activity against PKA in human UACC903 cell line at 33 nM; format: functional, cell-based; conditions: UACC-903; method in brief: as §2
[11] = target: Hepatocyte growth factor receptor (Homo sapiens, UniProt P08581); assay: Inhibition of Met; method in brief: as §1
[12] = target: Mitogen-activated protein kinase 3 (Homo sapiens, UniProt P27361); assay: Inhibition of ERK1; method in brief: as §1
[13] = target: Protein kinase C alpha type (Homo sapiens, UniProt P17252); assay: Inhibition of PKCa
[14] = target: RAC-alpha serine/threonine-protein kinase (Homo sapiens, UniProt P31749); assay: Inhibition of AKT1; method in brief: as §1
[15] = target: T2, Serine/threonine-protein kinase AKT; assay: Activity against AKT-mediated PRAS40 T246P phosphorylation in human DOV13 cell line; format: functional, cell-based
[16] = target: T3, cAMP-dependent protein kinase (PKA); assay: Inhibition of PKA; format: protein assay; method in brief: as §1

T1 sequence (Q9Y243 whole entry): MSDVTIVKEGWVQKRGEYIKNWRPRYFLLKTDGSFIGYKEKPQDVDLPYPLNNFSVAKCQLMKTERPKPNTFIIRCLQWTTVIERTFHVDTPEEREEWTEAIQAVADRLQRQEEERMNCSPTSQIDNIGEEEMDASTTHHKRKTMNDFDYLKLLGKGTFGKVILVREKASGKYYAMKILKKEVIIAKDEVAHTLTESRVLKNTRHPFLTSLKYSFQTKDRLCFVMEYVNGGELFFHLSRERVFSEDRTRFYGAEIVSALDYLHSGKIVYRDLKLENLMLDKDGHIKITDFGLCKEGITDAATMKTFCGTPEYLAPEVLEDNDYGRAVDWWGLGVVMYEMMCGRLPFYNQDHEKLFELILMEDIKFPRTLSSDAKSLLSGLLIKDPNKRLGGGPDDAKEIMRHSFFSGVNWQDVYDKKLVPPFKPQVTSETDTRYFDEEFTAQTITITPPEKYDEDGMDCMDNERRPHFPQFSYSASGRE
Chain of Mast/stem cell growth factor receptor Kit (P10721 whole entry): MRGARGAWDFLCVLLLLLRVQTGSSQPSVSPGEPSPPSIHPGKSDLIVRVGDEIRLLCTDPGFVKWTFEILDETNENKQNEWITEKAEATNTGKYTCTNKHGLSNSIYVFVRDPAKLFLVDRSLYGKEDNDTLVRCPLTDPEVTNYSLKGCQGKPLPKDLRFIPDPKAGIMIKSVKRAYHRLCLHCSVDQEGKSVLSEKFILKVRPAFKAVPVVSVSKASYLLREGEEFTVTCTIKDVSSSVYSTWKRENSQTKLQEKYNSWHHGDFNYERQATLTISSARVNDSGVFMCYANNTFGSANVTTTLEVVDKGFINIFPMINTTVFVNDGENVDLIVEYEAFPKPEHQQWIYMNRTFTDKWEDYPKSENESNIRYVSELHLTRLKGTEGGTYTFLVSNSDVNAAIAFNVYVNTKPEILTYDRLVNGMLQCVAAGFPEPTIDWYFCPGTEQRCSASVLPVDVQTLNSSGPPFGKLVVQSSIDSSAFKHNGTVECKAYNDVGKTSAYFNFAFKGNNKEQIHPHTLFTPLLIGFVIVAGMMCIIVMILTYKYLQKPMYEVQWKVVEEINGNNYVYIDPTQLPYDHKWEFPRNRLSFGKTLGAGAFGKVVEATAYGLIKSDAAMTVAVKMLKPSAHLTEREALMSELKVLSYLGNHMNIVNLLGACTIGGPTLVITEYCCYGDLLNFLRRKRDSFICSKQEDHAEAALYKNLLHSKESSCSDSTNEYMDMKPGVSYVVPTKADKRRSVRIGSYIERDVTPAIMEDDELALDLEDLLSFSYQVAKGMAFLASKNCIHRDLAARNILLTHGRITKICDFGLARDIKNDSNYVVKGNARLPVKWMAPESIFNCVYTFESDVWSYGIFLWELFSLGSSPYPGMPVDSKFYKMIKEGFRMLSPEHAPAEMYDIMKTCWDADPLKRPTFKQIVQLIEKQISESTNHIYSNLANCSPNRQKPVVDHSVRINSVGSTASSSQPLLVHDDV
Chain of RAC-alpha serine/threonine-protein kinase (P31749 whole entry): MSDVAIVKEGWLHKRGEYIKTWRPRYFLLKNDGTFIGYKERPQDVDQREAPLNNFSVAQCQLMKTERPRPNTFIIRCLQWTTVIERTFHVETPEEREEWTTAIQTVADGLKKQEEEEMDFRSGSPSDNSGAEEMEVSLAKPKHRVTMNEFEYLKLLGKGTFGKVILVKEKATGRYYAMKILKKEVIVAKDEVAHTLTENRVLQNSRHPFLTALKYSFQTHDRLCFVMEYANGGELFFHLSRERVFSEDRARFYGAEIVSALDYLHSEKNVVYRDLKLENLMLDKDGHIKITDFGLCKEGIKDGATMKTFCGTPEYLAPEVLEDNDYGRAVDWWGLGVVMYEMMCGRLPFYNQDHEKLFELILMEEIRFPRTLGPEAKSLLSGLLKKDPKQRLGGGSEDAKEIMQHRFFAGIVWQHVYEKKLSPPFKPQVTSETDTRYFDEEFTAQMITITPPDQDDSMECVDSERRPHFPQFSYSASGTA
Chain of Mitogen-activated protein kinase 3 (P27361 whole entry): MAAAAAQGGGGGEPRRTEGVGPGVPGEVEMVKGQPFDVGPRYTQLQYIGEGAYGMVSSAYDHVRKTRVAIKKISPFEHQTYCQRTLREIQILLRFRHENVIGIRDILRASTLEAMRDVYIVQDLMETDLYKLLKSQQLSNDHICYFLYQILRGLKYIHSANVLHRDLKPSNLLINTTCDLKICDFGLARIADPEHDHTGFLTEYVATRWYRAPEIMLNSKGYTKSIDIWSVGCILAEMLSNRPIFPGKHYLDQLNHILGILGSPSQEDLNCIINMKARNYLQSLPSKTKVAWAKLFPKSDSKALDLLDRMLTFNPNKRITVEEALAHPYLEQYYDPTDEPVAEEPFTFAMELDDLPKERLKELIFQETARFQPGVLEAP
Chain of Calcium/calmodulin-dependent protein kinase type II subunit alpha (Q9UQM7 whole entry): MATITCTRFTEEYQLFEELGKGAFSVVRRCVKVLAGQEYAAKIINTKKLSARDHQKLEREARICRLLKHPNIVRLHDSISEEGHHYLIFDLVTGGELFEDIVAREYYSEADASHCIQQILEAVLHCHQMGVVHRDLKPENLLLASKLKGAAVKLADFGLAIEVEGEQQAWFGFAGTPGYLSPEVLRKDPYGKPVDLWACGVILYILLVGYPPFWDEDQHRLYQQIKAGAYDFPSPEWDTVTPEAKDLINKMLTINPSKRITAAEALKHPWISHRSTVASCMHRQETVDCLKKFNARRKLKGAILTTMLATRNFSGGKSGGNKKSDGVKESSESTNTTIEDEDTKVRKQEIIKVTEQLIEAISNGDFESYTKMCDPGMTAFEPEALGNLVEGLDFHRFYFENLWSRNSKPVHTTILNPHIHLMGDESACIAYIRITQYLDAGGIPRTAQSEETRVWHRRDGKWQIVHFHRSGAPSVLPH
Chain of Hepatocyte growth factor receptor (P08581 whole entry): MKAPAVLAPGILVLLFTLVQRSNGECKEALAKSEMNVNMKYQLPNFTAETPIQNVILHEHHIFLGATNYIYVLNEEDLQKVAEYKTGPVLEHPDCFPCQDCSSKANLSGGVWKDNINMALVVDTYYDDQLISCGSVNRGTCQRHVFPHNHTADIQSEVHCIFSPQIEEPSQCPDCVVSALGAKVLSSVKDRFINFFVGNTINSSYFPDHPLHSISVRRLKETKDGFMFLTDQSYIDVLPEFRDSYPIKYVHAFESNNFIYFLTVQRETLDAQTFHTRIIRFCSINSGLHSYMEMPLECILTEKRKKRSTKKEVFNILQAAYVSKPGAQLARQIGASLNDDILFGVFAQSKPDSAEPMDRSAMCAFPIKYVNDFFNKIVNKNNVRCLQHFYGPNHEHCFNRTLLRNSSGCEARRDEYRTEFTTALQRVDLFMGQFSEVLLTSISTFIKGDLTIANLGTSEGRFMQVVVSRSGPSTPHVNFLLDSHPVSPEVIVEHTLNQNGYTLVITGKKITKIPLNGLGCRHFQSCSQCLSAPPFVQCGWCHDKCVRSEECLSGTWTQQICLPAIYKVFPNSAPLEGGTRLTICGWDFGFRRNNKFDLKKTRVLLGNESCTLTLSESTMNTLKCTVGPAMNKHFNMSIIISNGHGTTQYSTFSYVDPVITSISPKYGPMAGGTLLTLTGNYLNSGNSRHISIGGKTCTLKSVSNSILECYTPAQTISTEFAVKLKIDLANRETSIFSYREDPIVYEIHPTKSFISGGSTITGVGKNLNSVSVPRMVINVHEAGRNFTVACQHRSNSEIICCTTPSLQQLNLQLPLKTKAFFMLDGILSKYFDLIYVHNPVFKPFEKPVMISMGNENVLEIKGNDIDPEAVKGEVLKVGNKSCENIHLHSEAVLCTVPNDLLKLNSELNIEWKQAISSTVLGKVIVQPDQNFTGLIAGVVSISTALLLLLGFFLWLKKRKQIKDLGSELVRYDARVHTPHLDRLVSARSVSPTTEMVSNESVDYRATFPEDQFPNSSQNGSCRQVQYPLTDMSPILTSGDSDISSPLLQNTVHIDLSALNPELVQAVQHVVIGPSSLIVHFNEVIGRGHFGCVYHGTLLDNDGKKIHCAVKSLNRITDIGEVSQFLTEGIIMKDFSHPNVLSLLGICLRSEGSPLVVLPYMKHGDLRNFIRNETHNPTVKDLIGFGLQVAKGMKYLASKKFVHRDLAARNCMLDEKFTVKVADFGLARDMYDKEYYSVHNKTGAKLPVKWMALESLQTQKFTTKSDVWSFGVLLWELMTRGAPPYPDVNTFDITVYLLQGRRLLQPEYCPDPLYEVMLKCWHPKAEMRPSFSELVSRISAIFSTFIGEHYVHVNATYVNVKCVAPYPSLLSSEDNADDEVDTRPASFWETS
Chain of RAF proto-oncogene serine/threonine-protein kinase (P04049 whole entry): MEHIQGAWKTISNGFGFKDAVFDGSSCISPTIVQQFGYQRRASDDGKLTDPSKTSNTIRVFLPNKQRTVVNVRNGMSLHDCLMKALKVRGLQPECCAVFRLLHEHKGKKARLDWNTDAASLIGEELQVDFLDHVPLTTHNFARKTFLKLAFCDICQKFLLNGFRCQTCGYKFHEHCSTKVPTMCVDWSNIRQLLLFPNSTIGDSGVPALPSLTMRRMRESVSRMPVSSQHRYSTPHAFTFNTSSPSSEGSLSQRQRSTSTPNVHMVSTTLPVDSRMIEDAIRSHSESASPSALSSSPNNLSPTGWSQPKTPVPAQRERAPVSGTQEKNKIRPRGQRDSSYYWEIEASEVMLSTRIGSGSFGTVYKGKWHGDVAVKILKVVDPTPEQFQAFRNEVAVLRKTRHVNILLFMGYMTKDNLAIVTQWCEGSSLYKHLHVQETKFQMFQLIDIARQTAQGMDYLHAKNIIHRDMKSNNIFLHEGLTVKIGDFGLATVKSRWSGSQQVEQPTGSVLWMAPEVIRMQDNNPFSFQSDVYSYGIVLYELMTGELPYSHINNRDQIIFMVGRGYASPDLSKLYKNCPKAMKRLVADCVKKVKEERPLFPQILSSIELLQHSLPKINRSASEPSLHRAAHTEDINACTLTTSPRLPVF

| Structure (SMILES) | IC50 [1] | further results |
| --- | --- | --- |
| CNc1nccc(-c2ccc(C(=O)NC[C@@H](N)c3ccccc3)s2)n1 | 2.8 µM | – |
| CNc1nccc(-c2ccc(C(=O)NCCc3ccc(C)cc3)s2)n1 | > 25 µM | – |
| CNc1nccc(-c2ccc(C(=O)NCC(C)c3ccc(Cl)cc3Cl)s2)n1 (stereo unspecified) | 0.66 µM | – |
| CNc1nccc(-c2ccc(C(=O)N[C@H](CN)Cc3ccc(Cl)cc3Cl)s2)n1 | – | EC50 [2]: 0.37 µM; IC50 [3]: > 10 µM; EC50 [4]: 1 µM; EC50 [5]: 0.32 µM; Activity [6]: Active; IC50 [7]: 8 µM; IC50 [8]: 0.003 µM; IC50 [9]: 0.11 µM; Activity [10]: Active; IC50 [11]: 1.1 µM; IC50 [12]: 0.4 µM; IC50 [13]: 0.066 µM; IC50 [14]: 0.006 µM; EC50 [15]: 0.16 µM; IC50 [16]: 0.0001 µM |
| CCCNc1nccc(-c2ccc(C(=O)NCCc3ccc(Cl)cc3Cl)s2)n1 | > 25 µM | – |
| CNc1nccc(-c2ccc(C(=O)Nc3ccc(F)cc3)s2)n1 | > 25 µM | – |
| CNc1nccc(-c2ccc(C(=O)NCCc3ccc(F)cc3)s2)n1 | 3 µM | – |
| CNc1nccc(-c2ccc(C(=O)NCCc3ccncc3)s2)n1 | > 25 µM | – |
| CNc1nccc(-c2ccc(C(=O)NC(CN)Cc3ccc(Cl)cc3Cl)s2)n1 (stereo unspecified) | 0.0048 µM | – |
| CNc1nccc(-c2ccc(C(=O)NCCc3ccccc3Cl)s2)n1 | 2.9 µM | – |
| CNc1nccc(-c2ccc(C(=O)NCCc3ccc(Cl)cc3)s2)n1 | 1.1 µM | – |
| CNc1nccc(-c2ccc(C(=O)NCc3ccc(F)cc3)s2)n1 | 4.7 µM | – |
| CNc1nccc(-c2ccc(C(=O)NCC(c3ccccc3)c3ccccc3)s2)n1 | > 25 µM | – |
| CNc1nccc(-c2ccc(S(=O)(=O)NCCc3ccc(Cl)cc3Cl)s2)n1 | > 25 µM | – |
| CNc1nccc(-c2ccc(C(=O)NCCCc3ccc(F)cc3)s2)n1 | 18 µM | – |
| CCC(CNC(=O)c1ccc(-c2ccnc(NC)n2)s1)c1ccc(Cl)cc1Cl (stereo unspecified) | 1 µM | – |
| CNc1nccc(-c2ccc(C(=O)NCCN(C)C)s2)n1 | 7 µM | – |
| CNc1nccc(-c2ccc(CNCCc3ccc(Cl)cc3Cl)s2)n1 | 5.2 µM | – |
| CNc1nccc(-c2ccc(C(=O)N[C@H](CO)Cc3ccc(Cl)cc3Cl)s2)n1 | 0.28 µM | – |

| Structure (SMILES) | IC50 [1] | further results |
| --- | --- | --- |
| CNc1nccc(-c2ccc(C(=O)NCCc3ccc(Cl)cc3Cl)s2)n1 | 0.99 µM | – |
| CNc1nccc(-c2ccc(C(=O)NCCc3cccc(Cl)c3)s2)n1 | 5.4 µM | – |
| CCNc1nccc(-c2ccc(C(=O)NCCc3ccc(Cl)cc3Cl)s2)n1 | 1.5 µM | – |
| CNc1nccc(-c2ccc(C(=O)NCCc3ccc(Br)cc3)s2)n1 | 2.6 µM | – |
| CNc1nccc(-c2ccc(NC(=O)CCc3ccc(F)cc3)s2)n1 | 2.3 µM | – |
| CNc1nccc(-c2ccc(C(=O)N[C@@H](Cc3ccc(Cl)cc3Cl)C(=O)OC)s2)n1 | 2.4 µM | – |
| CNc1nccc(-c2ccc(C(=O)NCCc3ccccc3)s2)n1 | 5 µM | – |
| CNc1nccc(-c2ccc(C(=O)NCCN)s2)n1 | 1.3 µM | – |
| Nc1nccc(-c2ccc(C(=O)NCCc3ccc(Cl)cc3Cl)s2)n1 | 0.61 µM | – |
| CNc1nccc(-c2ccc(C(=O)N[C@H](C)Cc3ccc(Cl)cc3Cl)s2)n1 | 0.82 µM | – |
| CNc1nccc(-c2ccc(C(=O)N[C@H](CCN)Cc3ccc(Cl)cc3Cl)s2)n1 | 0.027 µM | – |
| CNc1nccc(-c2ccc(C(=O)NCCc3ccc(OC)cc3)s2)n1 | > 25 µM | – |
| CNc1nccc(-c2ccc(C(=O)NCCc3ccc(S(N)(=O)=O)cc3)s2)n1 | 19 µM | – |
| CNc1nccc(-c2ccc(C(=O)N[C@@H](Cc3ccc(Cl)cc3Cl)CN(C)C)s2)n1 | 0.011 µM | – |
| CNc1nccc(-c2ccc(NC(=O)OCc3ccc(F)cc3)s2)n1 | 7.4 µM | – |
| CNc1nccc(-c2ccc(C(=O)N[C@@H](CN)Cc3ccc(Cl)cc3Cl)s2)n1 | 0.24 µM | – |
| CN(C)c1nccc(-c2ccc(C(=O)NCCc3ccc(Cl)cc3Cl)s2)n1 | > 25 µM | – |
| CNc1nccc(-c2ccc(NC(=O)NCc3ccc(Cl)cc3Cl)s2)n1 | 2.1 µM | – |
